Calls of active or inactive are those of the source.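 How the source made its calls, unless noted: active means viability loss from added drug above about 55%, and viability with drug at most 40%, in both replicates (limit read from the data, passing the limit was not always enough); inconclusive means both conditions met in only one replicate; inactive means neither replicate meets both conditions.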
Legend:
[1] = reducers of endogenous Her2 protein level, primary screen, SKBR3 breast tumor cells, AlphaScreen, ATP viability (AID 461;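 active means Her2 level under about 52% in both replicate screens, with viability over 70% of control, limit read from the data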;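 on Her2 level: lower value means less Her2 protein in the cells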;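 on viability: percent of carrier control wells set as 100% viability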); settings: 18-24 h, measured here: SKBR3 viability, ATP luminescence, at 10 µM
[2] = biological target: Receptor tyrosine-protein kinase erbB-2 (Homo sapiens) (UniProt P04626); experiment: as above; settings: 18-24 h, at 10 µM, stronger effect = lower value
Sequence of Receptor tyrosine-protein kinase erbB-2 (Homo sapiens) (P04626 whole entry, looked up): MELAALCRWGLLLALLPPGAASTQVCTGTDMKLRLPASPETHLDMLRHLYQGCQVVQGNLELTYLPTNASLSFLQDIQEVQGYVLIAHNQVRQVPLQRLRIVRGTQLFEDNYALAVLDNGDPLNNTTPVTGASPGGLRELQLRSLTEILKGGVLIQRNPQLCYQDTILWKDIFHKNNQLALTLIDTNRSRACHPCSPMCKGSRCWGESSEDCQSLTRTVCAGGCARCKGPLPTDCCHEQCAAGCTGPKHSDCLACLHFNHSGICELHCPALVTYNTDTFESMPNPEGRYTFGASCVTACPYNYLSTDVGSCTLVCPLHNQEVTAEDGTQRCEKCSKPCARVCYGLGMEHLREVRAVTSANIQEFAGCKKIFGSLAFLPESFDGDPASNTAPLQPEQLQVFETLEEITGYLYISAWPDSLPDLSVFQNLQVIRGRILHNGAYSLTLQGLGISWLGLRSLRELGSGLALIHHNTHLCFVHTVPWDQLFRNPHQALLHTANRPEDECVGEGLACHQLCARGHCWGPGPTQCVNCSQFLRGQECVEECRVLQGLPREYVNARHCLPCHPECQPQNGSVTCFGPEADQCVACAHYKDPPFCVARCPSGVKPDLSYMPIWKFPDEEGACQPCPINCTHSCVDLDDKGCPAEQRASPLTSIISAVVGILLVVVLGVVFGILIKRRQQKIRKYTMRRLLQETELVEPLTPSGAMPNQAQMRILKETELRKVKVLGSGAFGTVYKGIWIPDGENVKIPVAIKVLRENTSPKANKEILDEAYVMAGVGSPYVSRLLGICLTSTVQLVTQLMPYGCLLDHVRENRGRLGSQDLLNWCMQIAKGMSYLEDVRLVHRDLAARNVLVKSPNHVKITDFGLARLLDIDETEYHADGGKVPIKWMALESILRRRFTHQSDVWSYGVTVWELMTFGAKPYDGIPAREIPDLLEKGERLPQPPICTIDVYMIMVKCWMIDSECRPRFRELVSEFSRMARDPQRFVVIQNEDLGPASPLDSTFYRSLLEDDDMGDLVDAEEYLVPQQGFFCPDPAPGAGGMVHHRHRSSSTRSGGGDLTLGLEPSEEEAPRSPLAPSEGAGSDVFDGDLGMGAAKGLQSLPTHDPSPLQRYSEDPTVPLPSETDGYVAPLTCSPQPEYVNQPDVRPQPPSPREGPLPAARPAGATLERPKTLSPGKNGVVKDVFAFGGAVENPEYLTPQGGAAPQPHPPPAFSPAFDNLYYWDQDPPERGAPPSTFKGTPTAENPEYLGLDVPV

[3] = SK-BR-3 cell growth inhibitors, pilot screen, 24 h, human (AID 572;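 active means viability at or below 10% of carrier control in both of two separate runs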;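 further: compound exposure lasted between 18 and 24 h rather than exactly 24 h; 100% = carrier-treated control wells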); settings: SK-BR-3 viability, CellTiter-Glo luminescence, at 10 µM, stronger effect = lower value
[4] = HUVEC growth inhibition – cell-based, human, primary screen (AID 575;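 active means viability at or below 30% in both replicate assays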;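 further: 100% = median of untreated cell wells with 0.1% DMSO on each plate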); settings: HUVEC proliferation, CellTiter-Glo luminescence, 72 h; at 10 µM; stronger effect = lower value
In short: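 material = primary HUVEC, no more than 12 passages | input = 1250 cells per well | controls = vehicle and MePR control wells | measured by = CTG luminescence | times = 72 h compound incubation | format = collagen-coated 384-well format | read-out = % viability vs DMSO wells | doses = single 10 µM dose, 0.1% DMSO, from 5x medium stock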

[5] = growth inhibitors of H69AR lung tumor, primary screen, human, duplicate replicates (AID 580;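 active means viability at or under a set limit in both replicates, limit being median viability minus 3 SD, cut at about 48% in these data, passing the limit was not always enough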;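 further: 100% = mean luminescence of untreated wells and 0% = no signal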); settings: H69AR lung tumor cells viability, ATP luminescence, 72 h; at 10 µM; stronger effect = lower value
[6] = reversal of MRP1-mediated doxorubicin resistance, pilot screen, H69AR cells, doxorubicin co-treatment (AID 601); settings: CellTiter-Glo, 72 h, at 10 µM; for differential viability (reversal): stronger effect = higher value
[7] = 384-well plate pilot, post-Golgi transport modulator project, inhibition of yeast transport mutant growth (AID 636; in the data active means inhibition above about 31%); settings: absorbance 615 nm, about 18 h, stronger effect = higher value
[8] = growth suppression of yeast trafficking mutant, preliminary HTS, modulators of trafficking downstream of Golgi apparatus project, 1536-format plate, OD 615 nm (AID 637; in the data active means inhibition above about 30%); settings: yeast transport mutant growth, absorbance 615 nm, 18 h; stronger effect = higher value
[9] = H69AR cells + 2 uM doxorubicin, measured here: viability with 2 uM doxorubicin, stronger effect = lower value
[10] = H69AR cells, compound alone cytotoxicity

Compound	viability [1] [%]	Her2 level [2]	viability [3]	viability [4]	viability [5]	differential viability (reversal) ([6]; H69AR cells + 2 uM doxorubicin)	viability [6, 9] [%]	viability [6, 10] [%]	inhibition [7]	inhibition [8]
Cc1ccc(-c2cc(C(=O)N3CCCC3)no2)cc1	93.5	106% (inactive)	93.5% (inactive)	96% (inactive)	95.1% (inactive)	2% (inactive)	93.1	95.1	-2.11% (inactive)	-5.16% (inactive)
CCOC(=O)CC(=O)CSc1[nH]c(=O)cc(C)c1C#N	87.5	106% (inactive)	87.5% (inactive)	99.3% (inactive)	108% (inactive)	4.69% (inactive)	104	108	-4.8% (inactive)	-0.16% (inactive)
Cc1nn(Cc2ccc(C(=O)NC3CCCCC3)o2)c(C)c1Br	94.5	90% (inactive)	94.5% (inactive)	86.9% (inactive)	92.9% (inactive)	-5.8% (inactive)	98.7	92.9	-3.29% (inactive)	-5.17% (inactive)
Cc1ccc(NC(=O)CSc2nnc(CSc3nc(C)cc(C)n3)n2Cc2ccco2)c(C)c1	88	96% (inactive)	88% (inactive)	96.9% (inactive)	80.8% (inactive)	16.1% (inactive)	64.7	80.8	0.8% (inactive)	-6.72% (inactive)
CC(CN1CCN(C)CC1)OC(=O)c1ccc(Cl)cc1Cl (stereo not given)	127	90.5% (inactive)	127% (inactive)	88.6% (inactive)	102% (inactive)	14% (inactive)	88.2	102	-4.53% (inactive)	10% (inactive)
COc1ccc(-n2c(SCCC(=O)O)nnc2-c2ccncc2)cc1	96	96% (inactive)	96% (inactive)	97% (inactive)	96.7% (inactive)	0.675% (inactive)	96.1	96.7	-3.42% (inactive)	0.32% (inactive)
O=C(CSc1nnnn1C1CCCC1)Nc1cccc(NC(=O)c2ccco2)c1	91.5	98.5% (inactive)	91.5% (inactive)	96.7% (inactive)	110% (inactive)	13.4% (inactive)	97	110	-0.39% (inactive)	-2.17% (inactive)
Cc1noc(COc2ccccc2OCC(O)CNC(C)(C)C)n1 (stereo not given)	101	89% (inactive)	101% (inactive)	103% (inactive)	97% (inactive)	7.13% (inactive)	89.9	97	-5.21% (inactive)	-9.37% (inactive)
CNC(=O)CSc1nnc(-c2cccc(S(=O)(=O)N3CCOCC3)c2)n1-c1ccc(F)cc1	78.5	95% (inactive)	78.5% (inactive)	99.9% (inactive)	93.2% (inactive)	-5.28% (inactive)	98.5	93.2	0% (inactive)	-2.5% (inactive)
O=C(NC1CCCCC1)C1CC(O)CN1C(=O)OCc1ccccc1 (stereo not given)	88	93% (inactive)	88% (inactive)	110% (inactive)	93.4% (inactive)	9.51% (inactive)	83.9	93.4	0.13% (inactive)	-3.09% (inactive)
CCC(=O)c1ccc(OC(=O)c2ccc(Br)o2)cc1	102	78.5% (inactive)	102% (inactive)	98% (inactive)	108% (inactive)	8.45% (inactive)	99.9	108	-4.67% (inactive)	8.2% (inactive)
O=C(Nc1nccs1)NC(C(F)(F)F)C(F)(F)F	104	87.5% (inactive)	104% (inactive)	93% (inactive)	95.1% (inactive)	-0.09% (inactive)	95.1	95.1	-6.44% (inactive)	-0.16% (inactive)
C/C(=N\O)C(=O)NCCCNCCCN(C)C	104	94.5% (inactive)	104% (inactive)	117% (inactive)	98.2% (inactive)	-3.41% (inactive)	102	98.2	-6.16% (inactive)	0.48% (inactive)
CCCC(C)C(=O)Nc1ccc(C(N)=O)cc1 (stereo not given)	95	93.5% (inactive)	95% (inactive)	96% (inactive)	93.1% (inactive)	7.36% (inactive)	85.7	93.1	-5.81% (inactive)	-1.33% (inactive)
COc1ccc(C(=O)NCCn2ccc3ccccc32)c(OC)c1	95	81% (inactive)	95% (inactive)	88.7% (inactive)	87.7% (inactive)	-0.23% (inactive)	87.9	87.7	-6.49% (inactive)	1.11% (inactive)
CCOC(=O)c1ccc(NC(=O)CCc2c(C)nc3ncnn3c2C)cc1	88	95.5% (inactive)	88% (inactive)	107% (inactive)	92.7% (inactive)	-9.71% (inactive)	102	92.7	1.37% (inactive)	-5.56% (inactive)

Compound	viability [1] [%]	Her2 level [2]	viability [3]	viability [4]	viability [5]	differential viability (reversal) ([6]; H69AR cells + 2 uM doxorubicin)	viability [6, 9] [%]	viability [6, 10] [%]	inhibition [7]	inhibition [8]
O=c1c2ccccc2cnn1-c1nc2ccccc2s1	91	73% (inactive)	91% (inactive)	63.6% (inactive)	81.6% (inactive)	0.15% (inactive)	81.4	81.6	-7.3% (inactive)	-3.33% (inactive)
O=C(Cn1ccc2ccccc2c1=O)Nc1ccc2c(c1)OCO2	104	95.5% (inactive)	104% (inactive)	95.7% (inactive)	107% (inactive)	14.8% (inactive)	92.2	107	1.49% (inactive)	-3.17% (inactive)
O=C(Cn1nnc2ccccc2c1=O)NC1CCCc2ccccc21 (stereo not given)	77	97.5% (inactive)	77% (inactive)	101% (inactive)	103% (inactive)	7.25% (inactive)	95.4	103	-2.67% (inactive)	4.68% (inactive)
CC(C)(C)C1=C[C@@H](CO)C[C@@H](CO)C1	86	87% (inactive)	86% (inactive)	94.2% (inactive)	87.3% (inactive)	-0.585% (inactive)	87.9	87.3	-4.13% (inactive)	-5.08% (inactive)
N#Cc1nc(COc2ccccc2)oc1NCCCn1ccnc1	104	103% (inactive)	104% (inactive)	96.5% (inactive)	112% (inactive)	5.22% (inactive)	107	112	-0.39% (inactive)	5.56% (inactive)
O=C(OC1CCOC1=O)c1ccc(S(=O)(=O)N2CCCCCC2)cc1 (stereo not given)	95.5	113% (inactive)	95.5% (inactive)	95.3% (inactive)	106% (inactive)	12.5% (inactive)	93.6	106	0.26% (inactive)	1.83% (inactive)
COc1ccc(NC(=O)CN(c2ccc(C)cc2)S(C)(=O)=O)c(OC)c1	90	118% (inactive)	90% (inactive)	84.8% (inactive)	101% (inactive)	11.9% (inactive)	89.4	101	-2.63% (inactive)	-3.5% (inactive)
CCc1cccc(NS(=O)(=O)c2c(C)n[nH]c2C)c1	92	96% (inactive)	92% (inactive)	110% (inactive)	107% (inactive)	13.2% (inactive)	93.5	107	-6.05% (inactive)	-5.08% (inactive)
CCCCCC1CC(CC(C)C(=O)Nc2nncs2)C(=O)O1 (stereo not given)	90.5	86.5% (inactive)	90.5% (inactive)	85.2% (inactive)	93.3% (inactive)	7.83% (inactive)	85.4	93.3	-5.6% (inactive)	-2.86% (inactive)
CCc1nnc(NC(=O)CSc2nnc(-c3ccc(OC)cc3)n2C)s1	87	94% (inactive)	87% (inactive)	89.3% (inactive)	104% (inactive)	5.08% (inactive)	98.6	104	-2.8% (inactive)	1.8% (inactive)
N#CCCN(C(=O)Nc1ccc(Cl)cc1)c1ccccc1	94	111% (inactive)	94% (inactive)	113% (inactive)	105% (inactive)	9.02% (inactive)	95.5	105	-2% (inactive)	0% (inactive)
CCOC(=O)C1=C(C)Nc2ncnn2C1c1cc(OC)ccc1OC (stereo not given)	92.5	84.5% (inactive)	92.5% (inactive)	84.6% (inactive)	81.8% (inactive)	0.51% (inactive)	81.3	81.8	-6.22% (inactive)	1.17% (inactive)
CCC(Sc1nc2sc(C(=O)OC)c(C)c2c(=O)n1N)C(=O)NCC1CCCO1 (stereo not given)	102	88% (inactive)	102% (inactive)	94.2% (inactive)	82.2% (inactive)	-5.51% (inactive)	87.7	82.2	-6.49% (inactive)	-1.27% (inactive)
CC(C)(O)C1=NOC(c2ccccc2)C1 (stereo not given)	98	108% (inactive)	98% (inactive)	76.2% (inactive)	71.1% (inactive)	-14.7% (inactive)	85.8	71.1	-2.57% (inactive)	1.31% (inactive)
N#CC1=C(N)SC(N)=C(C#N)C1c1ccc(C(F)(F)F)cc1	90	104% (inactive)	90% (inactive)	56.3% (inactive)	84.3% (inactive)	-4.95% (inactive)	89.3	84.3	5.58% (inactive)	0.82% (inactive)
CC1(C)Cc2c(sc3c2C2=NCCN2C=N3)CO1	111	104% (inactive)	111% (inactive)	91.5% (inactive)	90.9% (inactive)	1.75% (inactive)	89.2	90.9	-3.82% (inactive)	-4.55% (inactive)
